# Results: ChEMBL document CHEMBL1147366, “Cytotoxic and antimalarial alkaloids from the tubers of Stephania pierrei” (J Nat Prod, 1993)
# Tested on: not listed separately
# Experiment: Cytotoxicity against human BCA1 cells after 3 days by SRB assay
# Assay type: functional
# Settings: BCA1, 72 h, read-out: ED50 (the source's name)
row,SMILES,EC50
1,COc1cc2c(cc1OC)-c1c3c(cc4c1[C@@H](C2)NCC4)OCO3,2 µg/mL
2,COc1c(O)cc2c3c1-c1ccccc1C[C@H]3NCC2 [(-)-ASIMILOBINE],> 20 µg/mL
3,c1ccc2c(c1)C[C@H]1NCCc3cc4c(c-2c31)OCO4 [ANONAINE],3.3 µg/mL
4,COc1cc2c(cc1O)C[C@H]1c3c(cc4c(c3-2)OCO4)CCN1C [CASSYTHICINE],6.8 µg/mL

# Tested on: HT-1080
# Experiment: Cytotoxicity against human HT1080 cells after 3 days by SRB assay
# Assay type: functional
# Settings: HT-1080, 72 h, read-out: ED50 (the source's name)
row,SMILES,EC50
1,COc1cc2c(cc1OC)-c1c3c(cc4c1[C@@H](C2)NCC4)OCO3,1.7 µg/mL
2,COc1c(O)cc2c3c1-c1ccccc1C[C@H]3NCC2 [(-)-ASIMILOBINE],> 20 µg/mL
3,c1ccc2c(c1)C[C@H]1NCCc3cc4c(c-2c31)OCO4 [ANONAINE],2.4 µg/mL
4,COc1cc2c(cc1O)C[C@H]1c3c(cc4c(c3-2)OCO4)CCN1C [CASSYTHICINE],7.6 µg/mL

# Tested on: not listed separately
# Experiment: Cytotoxicity against human LUC1 cells after 3 days by SRB assay
# Assay type: functional
# Settings: LUC1, 72 h, read-out: ED50 (the source's name)
row,SMILES,EC50
1,COc1cc2c(cc1OC)-c1c3c(cc4c1[C@@H](C2)NCC4)OCO3,13.2 µg/mL
2,COc1c(O)cc2c3c1-c1ccccc1C[C@H]3NCC2 [(-)-ASIMILOBINE],> 20 µg/mL
3,c1ccc2c(c1)C[C@H]1NCCc3cc4c(c-2c31)OCO4 [ANONAINE],1.8 µg/mL
4,COc1cc2c(cc1O)C[C@H]1c3c(cc4c(c3-2)OCO4)CCN1C [CASSYTHICINE],6.6 µg/mL

# Tested on: SK-MEL-2
# Experiment: Cytotoxicity against human SK-MEL-2 cells after 3 days by SRB assay
# Assay type: functional
# Settings: SK-MEL-2, 72 h, read-out: ED50 (the source's name)
row,SMILES,EC50
1,COc1cc2c(cc1OC)-c1c3c(cc4c1[C@@H](C2)NCC4)OCO3,3.3 µg/mL
2,COc1c(O)cc2c3c1-c1ccccc1C[C@H]3NCC2 [(-)-ASIMILOBINE],> 20 µg/mL
3,c1ccc2c(c1)C[C@H]1NCCc3cc4c(c-2c31)OCO4 [ANONAINE],15.8 µg/mL
4,COc1cc2c(cc1O)C[C@H]1c3c(cc4c(c3-2)OCO4)CCN1C [CASSYTHICINE],8.9 µg/mL

# Tested on: not listed separately
# Experiment: Cytotoxicity against human Col1 cells after 3 days by SRB assay
# Assay type: functional
# Settings: Col1, 72 h, read-out: ED50 (the source's name)
row,SMILES,EC50
1,COc1cc2c(cc1OC)-c1c3c(cc4c1[C@@H](C2)NCC4)OCO3,1.7 µg/mL
2,COc1c(O)cc2c3c1-c1ccccc1C[C@H]3NCC2 [(-)-ASIMILOBINE],> 20 µg/mL
3,c1ccc2c(c1)C[C@H]1NCCc3cc4c(c-2c31)OCO4 [ANONAINE],4 µg/mL
4,COc1cc2c(cc1O)C[C@H]1c3c(cc4c(c3-2)OCO4)CCN1C [CASSYTHICINE],7.3 µg/mL

# Tested on: not listed separately
# Experiment: Cytotoxicity against human KB cells after 3 days by SRB assay
# Assay type: cell-based
# Settings: read-out: ED50
row,SMILES,CC50 at 72 h
1,COc1cc2c(cc1OC)-c1c3c(cc4c1[C@@H](C2)NCC4)OCO3,0.8 µg/mL
2,COc1c(O)cc2c3c1-c1ccccc1C[C@H]3NCC2 [(-)-ASIMILOBINE],> 20 µg/mL
3,c1ccc2c(c1)C[C@H]1NCCc3cc4c(c-2c31)OCO4 [ANONAINE],2.6 µg/mL
4,COc1cc2c(cc1O)C[C@H]1c3c(cc4c(c3-2)OCO4)CCN1C [CASSYTHICINE],3 µg/mL

# Tested on: not listed separately
# Experiment: Cytotoxicity against vinblastine-resistant human KBV1 cells after 3 days by SRB assay
# Assay type: functional
# Settings: KB-V1, 72 h, read-out: ED50 (the source's name)
row,SMILES,EC50
1,COc1cc2c(cc1OC)-c1c3c(cc4c1[C@@H](C2)NCC4)OCO3,0.7 µg/mL
2,COc1c(O)cc2c3c1-c1ccccc1C[C@H]3NCC2 [(-)-ASIMILOBINE],> 20 µg/mL
3,c1ccc2c(c1)C[C@H]1NCCc3cc4c(c-2c31)OCO4 [ANONAINE],1.8 µg/mL
4,COc1cc2c(cc1O)C[C@H]1c3c(cc4c(c3-2)OCO4)CCN1C [CASSYTHICINE],1.2 µg/mL

# Tested on: P388
# Experiment: Cytotoxicity against mouse P388 cells after 3 days by SRB assay
# Assay type: functional
# Settings: P388, 72 h, read-out: ED50 (the source's name)
row,SMILES,EC50
1,COc1cc2c(cc1OC)-c1c3c(cc4c1[C@@H](C2)NCC4)OCO3,0.6 µg/mL
2,COc1c(O)cc2c3c1-c1ccccc1C[C@H]3NCC2 [(-)-ASIMILOBINE],> 20 µg/mL
3,c1ccc2c(c1)C[C@H]1NCCc3cc4c(c-2c31)OCO4 [ANONAINE],> 5 µg/mL
4,COc1cc2c(cc1O)C[C@H]1c3c(cc4c(c3-2)OCO4)CCN1C [CASSYTHICINE],> 5 µg/mL

# Tested on: A-431
# Experiment: Cytotoxicity against human A431 cells after 3 days by SRB assay
# Assay type: functional
# Settings: A-431, 72 h, read-out: ED50 (the source's name)
row,SMILES,EC50
1,COc1cc2c(cc1OC)-c1c3c(cc4c1[C@@H](C2)NCC4)OCO3,0.8 µg/mL
2,COc1c(O)cc2c3c1-c1ccccc1C[C@H]3NCC2 [(-)-ASIMILOBINE],> 20 µg/mL
3,c1ccc2c(c1)C[C@H]1NCCc3cc4c(c-2c31)OCO4 [ANONAINE],4.2 µg/mL
4,COc1cc2c(cc1O)C[C@H]1c3c(cc4c(c3-2)OCO4)CCN1C [CASSYTHICINE],10.5 µg/mL

# Tested on: LNCaP
# Experiment: Cytotoxicity against human LNCAP cells after 3 days by SRB assay
# Assay type: functional
# Settings: 72 h, read-out: ED50 (the source's name)
row,SMILES,EC50
1,COc1cc2c(cc1OC)-c1c3c(cc4c1[C@@H](C2)NCC4)OCO3,1.5 µg/mL
2,COc1c(O)cc2c3c1-c1ccccc1C[C@H]3NCC2 [(-)-ASIMILOBINE],> 20 µg/mL
3,c1ccc2c(c1)C[C@H]1NCCc3cc4c(c-2c31)OCO4 [ANONAINE],2.9 µg/mL
4,COc1cc2c(cc1O)C[C@H]1c3c(cc4c(c3-2)OCO4)CCN1C [CASSYTHICINE],6.1 µg/mL

# Tested on: ZR-75-1
# Experiment: Cytotoxicity against human ZR-75-1 cells after 3 days by SRB assay
# Assay type: functional
# Settings: ZR-75-1, 72 h, read-out: ED50 (the source's name)
row,SMILES,EC50
1,COc1cc2c(cc1OC)-c1c3c(cc4c1[C@@H](C2)NCC4)OCO3,1.7 µg/mL
2,COc1c(O)cc2c3c1-c1ccccc1C[C@H]3NCC2 [(-)-ASIMILOBINE],> 20 µg/mL
3,c1ccc2c(c1)C[C@H]1NCCc3cc4c(c-2c31)OCO4 [ANONAINE],2.7 µg/mL
4,COc1cc2c(cc1O)C[C@H]1c3c(cc4c(c3-2)OCO4)CCN1C [CASSYTHICINE],9.8 µg/mL

# Tested on: not listed separately
# Experiment: Cytotoxicity against human U373 cells after 3 days by SRB assay
# Assay type: functional, U-373MG ATCC
# Settings: U373 MG, 72 h, read-out: ED50 (the source's name)
row,SMILES,EC50
1,COc1cc2c(cc1OC)-c1c3c(cc4c1[C@@H](C2)NCC4)OCO3,0.6 µg/mL
2,COc1c(O)cc2c3c1-c1ccccc1C[C@H]3NCC2 [(-)-ASIMILOBINE],> 20 µg/mL
3,c1ccc2c(c1)C[C@H]1NCCc3cc4c(c-2c31)OCO4 [ANONAINE],1.5 µg/mL
4,COc1cc2c(cc1O)C[C@H]1c3c(cc4c(c3-2)OCO4)CCN1C [CASSYTHICINE],4.8 µg/mL

# Tested on: Plasmodium falciparum
# Experiment: Antimalarial activity after 24 hrs against chloroquine-sensitive Plasmodium falciparum D6 infected type A+ human erythrocytes by [3H]hypoxanthine uptake
# Assay type: functional
# Settings: read-out: ED50 (the source's name)
row,SMILES,EC50
1,COC1=C[C@@]23CCN(C)[C@@H](Cc4ccc(OC)c(O)c42)C3=CC1=O,> 10 µg/mL
2,COc1cc2c(cc1OC)[C@@H]1Cc3ccc(O)c(OC)c3CN1CC2,2.84 µg/mL
3,COC1=C(OC)[C@]23CCc4cc5c(cc4[C@]2(CCN3C)CC1=O)OCO5,> 10 µg/mL
4,COc1cc2c(cc1OC)-c1c3c(cc4c1[C@@H](C2)NCC4)OCO3,0.47 µg/mL
5,COc1c(O)cc2c3c1-c1ccccc1C[C@H]3NCC2 [(-)-ASIMILOBINE],0.95 µg/mL
6,c1ccc2c(c1)C[C@H]1NCCc3cc4c(c-2c31)OCO4 [ANONAINE],1.29 µg/mL
7,COc1cc2c(cc1O)C[C@H]1c3c(cc4c(c3-2)OCO4)CCN1C [CASSYTHICINE],2.29 µg/mL

# Tested on: Plasmodium falciparum
# Experiment: Antimalarial activity after 24 hrs against chloroquine-resistant Plasmodium falciparum W2 infected type A+ human erythrocytes by [3H]hypoxanthine uptake
# Assay type: functional
# Settings: read-out: ED50 (the source's name)
row,SMILES,EC50
1,COC1=C[C@@]23CCN(C)[C@@H](Cc4ccc(OC)c(O)c42)C3=CC1=O,> 10 µg/mL
2,COc1cc2c(cc1OC)[C@@H]1Cc3ccc(O)c(OC)c3CN1CC2,0.84 µg/mL
3,COC1=C(OC)[C@]23CCc4cc5c(cc4[C@]2(CCN3C)CC1=O)OCO5,> 10 µg/mL
4,COc1cc2c(cc1OC)-c1c3c(cc4c1[C@@H](C2)NCC4)OCO3,1.03 µg/mL
5,COc1c(O)cc2c3c1-c1ccccc1C[C@H]3NCC2 [(-)-ASIMILOBINE],0.47 µg/mL
6,c1ccc2c(c1)C[C@H]1NCCc3cc4c(c-2c31)OCO4 [ANONAINE],1.9 µg/mL
7,COc1cc2c(cc1O)C[C@H]1c3c(cc4c(c3-2)OCO4)CCN1C [CASSYTHICINE],2.26 µg/mL

# Tested on: not listed separately
# Experiment: Selectivity index, ED50 for human KB cells to ED50 for chloroquine-sensitive Plasmodium falciparum D6
# Assay type: toxicity, cell-based
# Settings: read-out: Ratio ED50
# How it was run: (§1)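 Selectivity index is the ED50 in KB cells divided by the ED50 against the P. falciparum strain (D-6, chloroquine-sensitive; W-2, chloroquine-resistant). Parasite ED50s are expressed in ng/ml and KB ED50s in µg/ml.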
row,SMILES,selectivity ratio
1,COc1cc2c(cc1OC)[C@@H]1Cc3ccc(O)c(OC)c3CN1CC2,> 7
2,COc1cc2c(cc1OC)-c1c3c(cc4c1[C@@H](C2)NCC4)OCO3,2
3,COc1c(O)cc2c3c1-c1ccccc1C[C@H]3NCC2 [(-)-ASIMILOBINE],> 21
4,c1ccc2c(c1)C[C@H]1NCCc3cc4c(c-2c31)OCO4 [ANONAINE],5
5,COc1cc2c(cc1O)C[C@H]1c3c(cc4c(c3-2)OCO4)CCN1C [CASSYTHICINE],2

# Tested on: not listed separately
# Experiment: Selectivity index, ED50 for human KB cells to ED50 for chloroquine-resistant Plasmodium falciparum W2
# Assay type: toxicity, cell-based
# Settings: read-out: Ratio ED50
# How it was run: as §1
row,SMILES,selectivity ratio
1,COc1cc2c(cc1OC)[C@@H]1Cc3ccc(O)c(OC)c3CN1CC2,> 24
2,COc1c(O)cc2c3c1-c1ccccc1C[C@H]3NCC2 [(-)-ASIMILOBINE],> 42
3,c1ccc2c(c1)C[C@H]1NCCc3cc4c(c-2c31)OCO4 [ANONAINE],3
4,COc1cc2c(cc1O)C[C@H]1c3c(cc4c(c3-2)OCO4)CCN1C [CASSYTHICINE],3
